Experimental data reported in ChEMBL document CHEMBL1123845 (J Med Chem, 1987).
Activity calls are given as the source filed them. The rule behind the calls is not given here.

Each compound was assayed against T1, Polyunsaturated fatty acid 5-lipoxygenase (Rattus norvegicus) (UniProt P12527) (assay: Compound was evaluated for the inhibition of rat basophilic leukemia-1 (RBL-1) 5-Lipoxygenase at 75 uM).
T1 sequence (whole entry): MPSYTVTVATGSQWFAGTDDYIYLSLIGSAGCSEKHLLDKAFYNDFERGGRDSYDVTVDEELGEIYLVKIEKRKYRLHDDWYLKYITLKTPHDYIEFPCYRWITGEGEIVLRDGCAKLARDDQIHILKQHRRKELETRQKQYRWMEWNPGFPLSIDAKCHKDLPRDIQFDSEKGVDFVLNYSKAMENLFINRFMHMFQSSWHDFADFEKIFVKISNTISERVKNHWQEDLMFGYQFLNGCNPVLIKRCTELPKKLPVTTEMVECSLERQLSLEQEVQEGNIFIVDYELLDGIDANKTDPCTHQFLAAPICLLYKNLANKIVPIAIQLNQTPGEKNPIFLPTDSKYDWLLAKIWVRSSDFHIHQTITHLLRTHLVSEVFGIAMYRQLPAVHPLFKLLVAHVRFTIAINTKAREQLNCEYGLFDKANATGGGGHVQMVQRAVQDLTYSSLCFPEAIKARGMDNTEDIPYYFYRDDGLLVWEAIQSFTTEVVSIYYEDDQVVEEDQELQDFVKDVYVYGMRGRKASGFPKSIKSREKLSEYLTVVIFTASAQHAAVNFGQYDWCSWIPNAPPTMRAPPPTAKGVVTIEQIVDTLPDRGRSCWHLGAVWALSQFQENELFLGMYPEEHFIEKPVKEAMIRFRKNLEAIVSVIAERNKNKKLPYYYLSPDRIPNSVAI
Assay type: cell-based
Method in brief: (§1)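 Enzyme source: 20000g supernatant of sonicated RBL-1 cells (1.5 × 10⁶ cell equivalents) in pH 6.8 BES/PIPES buffer with EDTA, CaCl₂ and NaCl. Compound or 2% DMSO vehicle preincubated 20 min at 37 °C. Reaction started with 66 μM arachidonic acid carrying [¹⁴C] tracer and run 5 min. Acid stop, ether extraction, then TLC. [¹⁴C]5-HETE counted and corrected by [³H]-5-HETE recovery.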

inhibition	SMILES
36%	CCCCCC(O)CC/C=C\CCCCCCCCCC(=O)O (stereo not given)

What follows are compounds tested against T2, Polyunsaturated fatty acid 5-lipoxygenase (Rattus norvegicus, UniProt P12527) (assay: (§2) Compound was evaluated for the inhibition of rat basophilic leukemia-1 (RBL-1) 5-Lipoxygenase at 100 uM; NS = no significant activity).
T2 sequence (P12527 whole entry): T1 sequence (whole entry)
Assay type: cell-based
Method in brief: as §1

IC50	SMILES
Not Active	CCCCCC(O)/C=C/C=C/CCCCC(=O)O (stereo not given)

Each compound was assayed against T1, Polyunsaturated fatty acid 5-lipoxygenase (Rattus norvegicus) (assay: as §2).
Assay type: cell-based
Method in brief: as §1

inhibition	SMILES
inactive	O=C(O)CCCCCCCCCC#C/C=C/C(O)CCCCC(=O)O (stereo not given)
inactive	CCCCCC(O)/C=C/C#CCCCCCC(=O)O (stereo not given)
inactive	CCCCCC(O)/C=C/C#CCCCCC(=O)O (stereo not given)
inactive	CCCCC[C@H](O)CCCCCCCCCCCCCC(=O)O

What follows are compounds tested against T1, Polyunsaturated fatty acid 5-lipoxygenase (Rattus norvegicus) (assay: Compound was evaluated for the inhibition of rat basophilic leukemia-1 (RBL-1) 5-Lipoxygenase at 30 uM).
Assay type: cell-based
Method in brief: as §1

inhibition	SMILES
33%	CCCCCC/C=C/C#CCCCCCCCCC(=O)O
33%	CCCCCC(O)/C=C/C=C/CCCCCCCCCC(=O)O (stereo not given)
41%	CCCCCC(O)/C=C/C=C/CCCCCCCCCCC(=O)O (stereo not given)
49%	CCCCCC(O)/C=C/C#CCCCCCCCCCC(=O)N(CC)CC (stereo not given)
24%	CCCCCC(O)/C=C/C#CCCCCCCCCCCC(=O)O (stereo not given)
39%	CCCCC[C@H](O)/C=C/C=C\CCCCCCCCCC(=O)N(CC)CC

Each compound was assayed against T2, Polyunsaturated fatty acid 5-lipoxygenase (assay: Inhibition of rat basophilic leukemia-1 (RBL-1) 5-lipoxygenase).
Assay type: cell-based
Method in brief: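 Enzyme source: 20000g supernatant of sonicated RBL-1 cells (1.5 × 10⁶ cell equivalents) in pH 6.8 BES/PIPES buffer with EDTA, CaCl₂ and NaCl. Compound or 2% DMSO vehicle preincubated 20 min at 37 °C. Acid stop, ether extraction, then TLC. [¹⁴C]5-HETE counted and corrected by [³H]-5-HETE recovery.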

IC50	SMILES
26 µM	CCCCC[C@H](O)/C=C/C=C\CCCCCCCCCC(=O)O
73 µM	CCCCCC(O)/C=C/C#CCCCCCCCCC(=O)O (stereo not given)
62 µM	CCCCC[C@H](O)/C=C/C=C\C/C=C\C/C=C\CCCCCC(=O)O
23 µM	CCCCC/C=C\C/C=C\C/C=C\C=C\C1CCCC(=O)O1 (stereo not given)
82 µM	O=C(O)CCCCCCCCCC#C/C=C/C(O)CC1CCCC1 (stereo not given)
160 µM	CCCC(O)/C=C/C=C/CCCCCCCCCC(=O)O (stereo not given)
32 µM	CCCCCCC(O)/C=C/C#CCCCCCCCCCC(=O)O (stereo not given)
260 µM	CCCC(O)/C=C/C#CCCCCCCCCCC(=O)O (stereo not given)
64 µM	CCCCC[C@H](O)/C=C/C=C\C/C=C\C/C=C\CCCC(=O)OC
77 µM	CCCCC[C@H](O)/C=C\C=C/C/C=C\CCCCCCC(=O)O
82 µM	CCCCC[C@H](O)/C=C/C=C\CCCCCCCC(=O)O
76 µM	CCCCCC(/C=C/C=C\CCCCCCCCCC(=O)O)OC(C)=O (stereo not given)
270 µM	CCCCC[C@H](O)/C=C/C=C\C/C=C\C=C\C(O)CCCC(=O)O (stereo not given in full)
7.2 µM	CCCCC[C@@H](/C=C/C=C\C/C=C\C/C=C\CCCC(=O)OC)OC(C)=O
29 µM	CCCCC[C@H](O)/C=C/C=C\C/C=C/CCCCC(=O)O
35 µM	CCCCCC(O)/C=C/C=C\CCCCCCCCCC(=O)O (stereo not given)
17 µM	CCCCC[C@@H](/C=C/C=C\C/C=C\C/C=C\CCCC(=O)O)OC(C)=O
61 µM	O=C(O)CCCCCCCCC/C=C/C=C/C(O)CC1CCCC1 (stereo not given)
25 µM	CCCCC[C@H](O)/C=C/C=C\C/C=C\C=C\C1CCCC(=O)O1 (stereo not given in full)
6.5 µM	CCCCC[C@H](O)/C=C/C=C\C/C=C\C/C=C\CCCCCC(=O)OC
55 µM	CCCCCC(=O)/C=C/C=C\CCCCCCCCCC(=O)O
26 µM	CCCCCC(=O)/C=C/C=C\C/C=C\C/C=C\CCCC(=O)O
77 µM	CCCCC/C=C\C/C=C\C/C=C\C=C\C(O)CCCC(=O)O (stereo not given)
7.3 µM	CCCCC[C@H](O)/C=C/C=C\C/C=C\C/C=C\CCCC(=O)O [ICOMUCRET]
66 µM	CCCCCC(O)/C=C/C#CCCCCCCCCCC(=O)O (stereo not given)
27 µM	CCCCCC(O)C#CC#CCCCCCCCCCC(=O)O (stereo not given)
58 µM	CCCCCC(O)/C=C\C=C\CCCCCCCCCC(=O)O (stereo not given)

SMILES	IC50
CCCCC[C@@H](/C=C/C=C\C/C=C\C/C=C\CCCC(=O)O)OO	3.4 µM

These compounds were tested against T1, Polyunsaturated fatty acid 5-lipoxygenase (Rattus norvegicus) (assay: Compound was evaluated for the inhibition of rat basophilic leukemia-1 (RBL-1) 5-Lipoxygenase at 33 uM).
Assay type: cell-based
Method in brief: as §1

inhibition	SMILES
16%	CCCCCC1/C=C/C#CCCCCCCCCCC(=O)O1 (stereo not given)

These compounds were tested against T1, Polyunsaturated fatty acid 5-lipoxygenase (Rattus norvegicus) (assay: Inhibition of rat basophilic leukemia-1 (RBL-1) 5-Lipoxygenase at 100 uM).
Assay type: cell-based
Method in brief: as §1

inhibition	SMILES
16%	CCCCCC/C=C/C=C\CCCCCCCCCC(=O)O
31%	COC(=O)CCCCC(O)/C=C/C=C/CCCCCCCCCC(=O)O (stereo not given)
48%	CCCCCC/C=C/C#CCCCCCCCCCC(=O)O
23%	CCCCCC(O)c1cccc(OCCCCCCCC(=O)O)c1 (stereo not given)
22%	COC(=O)CCCCC(O)/C=C/C#CCCCCCCCCCC(=O)O (stereo not given)
42%	CCCCCC1/C=C/C=C\CCCCCCCCCC(=O)O1 (stereo not given)
17%	CCCCCC(O)/C=C/C=C/CCCCCC(=O)O (stereo not given)
24%	CCCCCC(O)/C=C/C#CCCCCCCCC(=O)O (stereo not given)
40%	CCCCCC(/C=C/C#CCCCCCCCCCC(=O)O)OC(C)=O (stereo not given)
39%	CCCCCC(O)/C=C/C=C/CCCCCCCCC(=O)O (stereo not given)
44%	CCCCCC(O)/C=C\C=C/CCCCCCCCCC(=O)O (stereo not given)
30%	CCCCCC(O)C#C/C=C/CCCCCCCCCC(=O)O (stereo not given)
18%	CCCCCC(O)/C=C/C#CCCCCCCC(=O)O (stereo not given)
46%	O=C(O)CCCCCCCCC/C=C\C=C\C(O)CCCCCO (stereo not given)

Each compound was assayed against T1, Polyunsaturated fatty acid 5-lipoxygenase (Rattus norvegicus) (assay: Compound was evaluated for the inhibition of rat basophilic leukemia-1 (RBL-1) 5-Lipoxygenase at 40 uM).
Assay type: cell-based
Method in brief: as §1

inhibition	SMILES
49%	CCCCCCC(O)/C=C/C=C/CCCCCCCCCC(=O)O (stereo not given)

Each compound was assayed against T1, Polyunsaturated fatty acid 5-lipoxygenase (Rattus norvegicus) (assay: Compound was evaluated for the inhibition of rat basophilic leukemia-1 (RBL-1) 5-Lipoxygenase at 10 uM).
Assay type: cell-based
Method in brief: as §1

inhibition	SMILES
24%	CCCCCC(O)/C=C/C=C/CCCCCCC(=O)O (stereo not given)

The compounds below were run against T1, Polyunsaturated fatty acid 5-lipoxygenase (Rattus norvegicus) (assay: Compound was evaluated for the inhibition of rat basophilic leukemia-1 (RBL-1) 5-Lipoxygenase at 300 uM).
Assay type: cell-based
Method in brief: as §1

inhibition	SMILES
46%	CCCC(O)/C=C/C#CCCCCCCCCC(=O)O (stereo not given)
34%	CCCCC[C@H](O)/C=C/C=C\CCCCCCCC(=O)OC
34%	CCCCC[C@H](O)/C=C/C=C\CCCCCCCCCC(=O)OC
